Compound activity (PubChem BioAssay)
Shown are actives, neighbours in structure and some others; about 1.6% of the full set was active somewhere.
UBC9 SUMO inh – blocks human SUMOylation mediated by UBC9 | P63279 | HTRF SUMOylation assay, SAE1/SAE2 + UBC9, in vitro | inhibition, % at 35 µM | actives 0.36% (n = 290,000) | AID 2006; in the data active means inhibition above about 50%, passing the limit was not always enough
14-3-3 Bad inh – disrupts binding of bovine 14-3-3 zeta to phospho-Bad peptide; AID 781; P63103; TR-FRET 14-3-3zeta/Dy647-pBad peptide displacement, 1 h; inhibition, % at 21.7 µM; actives 0.71% (n = 220,000);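 active means inhibition above about 70%, limit read from the data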;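 further: 0% = full 14-3-3 plus peptide FRET controls and 100% = background without 14-3-3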
eIF4E 4G PPI – eIF4E/eIF4G interaction inhibition in translation initiation; AID 782; inhibition, % at 21.7 µM; actives 0.37% (n = 220,000); P63073+Q04637; TR-FRET eIF4E-eIF4GI(517-606) binding, 2 h;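 further: 0% = full FRET control wells and 100% = background wells lacking eIF4GI fragment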
TbMetRS inhib – Trypanosoma brucei MetRS inhibition; inhibition, % at 11.9 µM; actives 0.4% (n = 360,000); purified T. brucei MetRS, ATP depletion, Kinase-Glo luminescence; AID 624268;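 active means inhibition above a per-plate cutoff of the control wells' mean inhibition plus 3 SD, cut at about 5.5% in these data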;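 further: 0% = DMSO wells median and 100% = median of wells with control inhibitor compound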
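Dosing: 11.9 µM single point; system: parasite MetRS enzyme; technique: luminescence of leftover ATP; times: 15 min enzyme-compound preincubation, 2 h reaction, 10 min detection, 25 °C; replicates: each compound tested once; read-out basis: percent inhibition relative to median high and low control wells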
NCF1 inh – blocks human p47phox regulatory protein of NADPH oxidases. P14598. p47phox/p22phox peptide binding, fluorescence polarization, 2 h. inhibition, % at 24.7 µM. actives 0.53% (n = 220,000). AID 1274;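 further: 0% = p47phox with labelled peptide and 100% = labelled peptide alone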
Target sequence (P14598 whole entry, looked up): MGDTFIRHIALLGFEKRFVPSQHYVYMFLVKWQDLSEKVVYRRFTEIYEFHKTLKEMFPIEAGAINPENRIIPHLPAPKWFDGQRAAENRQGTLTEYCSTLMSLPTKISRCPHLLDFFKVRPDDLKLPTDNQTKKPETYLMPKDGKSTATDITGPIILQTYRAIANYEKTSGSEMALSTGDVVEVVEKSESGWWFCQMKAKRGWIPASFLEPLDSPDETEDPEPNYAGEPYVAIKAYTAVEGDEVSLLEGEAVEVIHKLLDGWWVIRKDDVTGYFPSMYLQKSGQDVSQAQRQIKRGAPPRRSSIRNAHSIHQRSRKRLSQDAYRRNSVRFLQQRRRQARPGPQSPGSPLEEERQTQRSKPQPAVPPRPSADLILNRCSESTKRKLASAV
p97 inhibitor – human p97 ATPase inhibition. AID 1481. P55072. inhibition, % at 8 µM. actives 0.42% (n = 220,000). recombinant p97 ATPase, Kinase-Glo ATP luminescence, 3 h; in the data active means inhibition above about 15%;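 further: 0% = DMSO vehicle and 100% = wells lacking enzyme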
TbMetRS confirm – Trypanosoma brucei MetRS inhibition confirmed | T. brucei MetRS enzyme, luminescence (ATP depletion) | actives 93% (n = 1,400) | inhibition, % at 11.9 µM | shares compounds with TbMetRS inhib | AID 624412; in the data active means inhibition above about 7%
Jurkat cytotox – kills Jurkat cells in T. brucei MetRS counterscreen; shares compounds with TbMetRS inhib; Jurkat cells viability, ATP luminescence; inhibition, % at 8.3 µM; actives 12% (n = 1,400); AID 624413; in the data active means inhibition above about 15%;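 further: 0% = vehicle and 100% = reference inhibitor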
TbMetRS FP orth – T. brucei MetRS inhibition, orthogonal assay; inhibition, % at 11.9 µM; AID 651607; purified T. brucei MetRS, fluorescence polarization; shares compounds with TbMetRS inhib; actives 44% (n = 1,400); in the data active means inhibition above about 17%;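 further: 0% = vehicle wells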
The depositor's hits bear a star; nt = no result given.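 How the source made its calls, unless noted: active means inhibition above about 30% (limit read from the data); inactive means the rest.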

SMILES	UBC9 SUMO inh	14-3-3 Bad inh	eIF4E 4G PPI	TbMetRS inhib	NCF1 inh	p97 inhibitor	TbMetRS confirm	Jurkat cytotox	TbMetRS FP orth
Cc1ccc2nc(SC(C)C(=O)Nc3cccc([N+](=O)[O-])c3)[nH]c2c1 (centres undefined)	-7	-10	4	38*	-15	2	64*	3	37*
CC(NC(=O)c1cccc2c1Oc1ccccc1S2)C(=O)O (centres undefined)	nt	nt	nt	8.7*	nt	nt	11*	-8	2
CCNC(=O)C1CCCN(C(=O)c2ccc(C#N)cc2)CC1 (centres undefined)	nt	nt	nt	0	nt	nt	nt	nt	nt
CCCCN1C[C@H](c2ccc(OC)cc2)[C@@H](CC(=O)Nc2ccc(Br)cc2)C1=O	nt	nt	nt	45*	nt	nt	68*	9	34*
CCOc1ccccc1N(C(=O)Nc1ccc(Cl)cc1)C1=NCCS1	5	-8	8	0	-10	1	nt	nt	nt
Nc1nc(N)c(-c2cccc(C(F)(F)F)c2)c(Cc2cccc(C(F)(F)F)c2)n1	nt	nt	nt	16*	nt	nt	60*	-6	34*
Cc1oc(-c2ccc(Cl)cc2)cc1C(=O)O	4	9	5	0	-15	7	nt	nt	nt
Cc1ccc(/C=C2\SC(=S)N(Cc3ccccc3)C2=O)o1	23	-2	8	0	-8	4	nt	nt	nt
O=c1c(Cc2ccc(F)cc2)c(O)ccn1Cc1ccc(Cl)cc1Cl	10	-5	5	-1	-13	-3	nt	nt	nt
COCCNC(=O)CS(=O)Cc1nc(-c2ccccc2C)oc1C (centres undefined)	-16	3	1	59*	-1	6	3	-3	5
O=C(Nc1c(F)cccc1F)C1CCN(C(=O)c2cccs2)CC1	1	nt	nt	-1	nt	nt	nt	nt	nt
Cc1ccc2[nH]cc(S(=O)(=O)c3ccc(F)cc3)c(=O)c2c1	13	nt	nt	29*	nt	nt	41*	0	16
Cc1nc(SCC(=O)NCc2ccccc2)c2c(=O)n(C)c(=O)n(C)c2n1	17	7	1	5.6*	-15	1	2	7	-1
CN(CC(=O)Nc1cccc(F)c1)C(=O)c1cc(S(=O)(=O)N(C)C)ccc1N1CCCC1	-2	nt	nt	10*	nt	nt	27*	3	10
COc1ccc(NC(=O)CC2C(=O)N(C)C(=S)N2CCc2ccccc2)cc1 (centres undefined)	-8	-5	-3	50*	-7	2	49*	5	25*
[N-]=[N+]=CC(=O)CCCN1C(=O)c2ccccc2C1=O	6	-25	-1	1	12	1	nt	nt	nt
O=C(Nc1ccc(S(=O)(=O)N2CCCCC2)cc1)c1ccccc1Cl	18	-4	-29	-1	-3	2	nt	nt	nt
O=C(CSc1nc2ccccc2[nH]1)Nc1cc(C(F)(F)F)ccc1N1CCOCC1	0	nt	nt	0	-2	1	nt	nt	nt
OC(c1cc(Cl)cc(Cl)c1)c1ncc(-c2cccc(F)c2)[nH]1 (centres undefined)	nt	nt	nt	42*	nt	nt	77*	-1	55*
CCc1ccc(-c2cc3c(=O)n(CC(=O)NCCCN4CCN(C)CC4)ncn3n2)cc1	nt	nt	nt	0	nt	nt	nt	nt	nt
Cc1ccc(C)c(NC(=S)Nc2cccc3cnccc23)c1	99	-7	-3	1	5	4	nt	nt	nt
CCN(CC)c1ccc(-n2c(O)c(C=C3N=c4ccccc4=N3)sc2=S)cc1	-11	-6	4	0	-8	3	nt	nt	nt
N#CC(C(=O)NC1CCCCC1)=C1CCCCCC1	-13	3	-4	1	0	2	nt	nt	nt
O=C1CC(N(O)c2ccccc2)C(=O)N1c1cc(Cl)cc(Cl)c1 (centres undefined)	36	4	8	13*	-11	7	65*	-9	28*
NS(=O)(=O)c1cccc(NC(=O)CSc2nc3ccccc3[nH]2)c1	-4	-4	3	7.8*	-6	-5	16*	2	10
Cc1c(NS(=O)(=O)c2cccc([N+](=O)[O-])c2)c(=O)n(-c2ccccc2)n1C	18	nt	nt	-1	nt	nt	nt	nt	nt
